Data on 29 molecules can be found in ChEMBL document CHEMBL1125774, “3-Methyl-2H-1-benzopyran potassium channel activators” (J Med Chem, 1991).

By IC50 is commonly meant the concentration needed to halve the response being measured. In general, EC50 refers to the concentration at which the effect is half-maximal.

Holding throughout (type): functional
For one test, the species on record is Sus scrofa. Put plainly: Relaxing effect determined by measuring inhibition of acetylcholine-induced contractions in pig coronary arteries. The gist of the method:
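Pig coronary artery rings from slaughterhouse hearts, resting tension 2 g, isometric force recording. Control acetylcholine contraction repeated every 45 min for three or four cycles, with the last cycle as predrug value. Rising compound concentrations added 30 min before agonist; a solvent ring served as time control.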

The species entered for test [1] is Oryctolagus cuniculus. Put plainly: Compound measured for hyperpolarization of smooth muscle cells of the rabbit main pulmonary artery at concentration 0.1 uM. The gist of the method:
(§1)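 Rabbit main pulmonary artery strips; intracellular glass microelectrode recording of smooth muscle membrane potential after 60 min equilibration. Baseline taken as potential reached with 1 µM noradrenaline. Bath medium exchanged for solutions of increasing compound concentration. At least four cells measured per concentration. Value is hyperpolarization (ΔmV) at the stated concentration, averaged over two preparations.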

The species named for test [2] is Oryctolagus cuniculus. Put plainly: Compound measured for hyperpolarization of smooth muscle cells of the rabbit main pulmonary artery at concentration 100 uM. An outline of the steps:
as §1

The species named for test [3] is Oryctolagus cuniculus. Description: Compound measured for hyperpolarization of smooth muscle cells of the rabbit main pulmonary artery at concentration 1 uM. An outline of the steps: as §1
Test [4] is filed under the species Oryctolagus cuniculus. Put plainly: Drug concentration required to induce half maximal hyperpolarization in rabbit main pulmonary arteries. An outline of the steps:
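Rabbit main pulmonary artery strips, 60 min equilibration, predepolarized with 1 µM noradrenaline. Membrane potential recorded intracellularly with glass microelectrodes in at least four cells per concentration while compound concentration was raised by bath exchange. EC50 is the concentration giving half-maximal hyperpolarization, taken from concentration/response curves.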

For test [5], the species on record is Oryctolagus cuniculus. Put plainly: Relaxing effect by measuring inhibition of noradrenaline-induced contractions in rabbit main pulmonary arteries. The gist of the method:
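Rabbit pulmonary artery rings 5 mm wide, resting tension 2 g, equilibrated 60–90 min, isometric force recording. Rings contracted with 0.7-1 µM noradrenaline (about 80% of maximal response). Once force was stable, compound added cumulatively in 0.5 log increments. IC50 (50% inhibition) determined graphically for each experiment and reported as geometric mean with 95% confidence limits.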

Test [6] is filed under the species Oryctolagus cuniculus. Description: Compound measured for hyperpolarization of smooth muscle cells of the rabbit main pulmonary artery at concentration 3 uM. The gist of the method: as §1
Test [7] is filed under the species Oryctolagus cuniculus. Put plainly: Compound measured for hyperpolarization of smooth muscle cells of the rabbit main pulmonary artery at concentration 10 uM. An outline of the steps: as §1
For test [8], the species on record is Oryctolagus cuniculus. Put plainly: Compound measured for hyperpolarization of smooth muscle cells of the rabbit main pulmonary artery at concentration 4 uM. The settings on record: in the assay text read “10 uM” for “4 uM”. The gist of the method:
as §1

As to `CCn1nc(O[C@@H]2c3cc(C#N)ccc3OC(C)(C)[C@@]2(C)O)ccc1=O`, in the test listed under Sus scrofa, the IC50 was found to be 0.007 µM. In addition, in the test listed under Oryctolagus cuniculus [1], the “Delta mV” value is 22.
Regarding `CC1(C)Oc2ccc(C#N)cc2[C@@H](Nn2ccccc2=O)[C@]1(C)O`, the IC50 in the test filed under Sus scrofa is greater than 100 µM. Further, in the test listed under Oryctolagus cuniculus [2], the “Delta mV” value is on record as 12.
The like results for `CC1(C)Oc2ccc(C#N)cc2[C@@H](n2ccccc2=O)[C@]1(C)O` were, in that order, greater than 100 µM and 19.
The like results for `CCOC[C@]1(O)[C@H](Oc2ccc(=O)[nH]n2)c2cc(C#N)ccc2OC1(C)C` were, in that order, 50 µM and 12.
In the test filed under Sus scrofa, `CC1(C)Oc2ccc(C#N)cc2[C@@H](On2ccccc2=O)[C@]1(C)O` registered an IC50 greater than 100 µM. In addition, the “Delta mV” value in the test filed under Oryctolagus cuniculus [2] worked out at 21.
The like results for `CC1(C)Oc2ccc(C#N)cc2[C@@H](Oc2ccc(=O)[nH]n2)[C@@]1(O)Cc1ccccc1` were, in that order, greater than 100 µM and 6.
On to `CC1(C)Oc2ccc(C#N)cc2[C@@H](OC2=CC(=O)CC2)[C@]1(C)O`, for which, in the test listed under Oryctolagus cuniculus [3], the “Delta mV” value worked out at 25. This molecule also displayed an IC50 in the test filed under Sus scrofa of 0.02 µM.
For `Cn1nc(O[C@@H]2c3cc(C#N)ccc3OC(C)(C)[C@H]2O)ccc1=O`, the concentration for half-maximal inhibition (IC50) was found to be 0.05 µM in the test filed under Sus scrofa and 0.026 µM in the test listed under Oryctolagus cuniculus [5]. Further, in the test filed under Oryctolagus cuniculus [4], the EC50 is 0.011 µM. Besides, the “Delta mV” value in the test listed under Oryctolagus cuniculus [1] came to 29.
Take `CC1(C)Oc2ccc(C#N)cc2[C@@H](n2ccccc2=O)[C@@H]1O`: the “Delta mV” value in the test listed under Oryctolagus cuniculus [3] is 34. This molecule also registered a concentration giving a half-maximal response (EC50) in the test listed under Oryctolagus cuniculus [4] of 0.105 µM. This molecule also yielded an IC50 in the test filed under Oryctolagus cuniculus [5] of 0.174 µM.
As to `CC1(C)C=C(n2ccccc2=O)c2cc(C#N)ccc2O1` [BIMAKALIM], the figures for the half-maximal inhibitory concentration (IC50) in the test filed under Sus scrofa and in the test listed under Oryctolagus cuniculus [5] were 0.05 µM and 0.057 µM, respectively. The molecule also returned an EC50 in the test listed under Oryctolagus cuniculus [4] of 0.027 µM. Further, the “Delta mV” value in the test listed under Oryctolagus cuniculus [1] is 23.
For the molecule `CC1(C)Oc2ccc(C#N)cc2[C@@H](Oc2ccc(=O)[nH]n2)[C@@]1(O)CO`, the “Delta mV” value in the test filed under Oryctolagus cuniculus [6] was determined as 32. Further, the half-inhibitory concentration (IC50) in the test listed under Sus scrofa was 0.7 µM.
Turning to `C[C@H]1[C@H](n2ccccc2=O)c2cc(C#N)ccc2OC1(C)C`, the “Delta mV” value in the test listed under Oryctolagus cuniculus [3] is 10. This molecule also showed a half-inhibitory concentration (IC50) in the test filed under Sus scrofa greater than 100 µM.
Molecule `CC1(C)Oc2ccc(C#N)cc2[C@@H](n2nc(N)ccc2=O)[C@]1(C)O` had an IC50 in the test filed under Sus scrofa of 40 µM. The “Delta mV” value in the test listed under Oryctolagus cuniculus [2] is recorded as 13.
Take `CC1(C)Oc2ccc(C#N)cc2[C@@H](Oc2ccc(=O)[nH]n2)[C@]1(C)O`: the IC50 stood at 0.006 µM in the test filed under Sus scrofa and 0.002 µM in the test filed under Oryctolagus cuniculus [5]. Further, the EC50 in the test filed under Oryctolagus cuniculus [4] came out at 0.003 µM. The “Delta mV” value in the test listed under Oryctolagus cuniculus [1] was found to be 29.
The molecule `CC1(C)Oc2ccc([N+](=O)[O-])cc2[C@@H](n2ccccc2=O)[C@]1(C)O` came in with an IC50 in the test listed under Sus scrofa of 20 µM. For the same molecule, the “Delta mV” value in the test filed under Oryctolagus cuniculus [7] came out at 22.
Turning to `CC1(C)Oc2ccc(C#N)cc2C(N2CCCC2=O)C1O` (stereo unspecified) [CROMAKALIM], the “Delta mV” value in the test listed under Oryctolagus cuniculus [6] turned out to be 28. Besides, the 50% inhibitory concentration (IC50) in the test listed under Sus scrofa was determined as 0.7 µM; in the test filed under Oryctolagus cuniculus [5] it was 0.42 µM. For the same molecule, the concentration for a half-maximal effect (EC50) in the test listed under Oryctolagus cuniculus [4] was 0.263 µM.
`CC1(C)Oc2ccc([N+](=O)[O-])cc2[C@@H](Oc2ccc(=O)[nH]n2)[C@]1(C)O`: the midpoint of inhibition in the test filed under Sus scrofa, the IC50, lay at 0.02 µM. In addition, the “Delta mV” value in the test listed under Oryctolagus cuniculus [1] came out at 24.
Take `CC1=C(n2ccccc2=O)c2cc(C#N)ccc2OC1(C)C`: in the test listed under Sus scrofa, inhibition was half-maximal at 5 µM (IC50). The “Delta mV” value in the test filed under Oryctolagus cuniculus [2] is reported as 29.
As to `Cn1nc(O[C@@H]2c3cc(C#N)ccc3OC(C)(C)[C@@]2(C)O)ccc1=O`, in the test filed under Sus scrofa, the concentration for half-maximal inhibition (IC50) stood at 0.03 µM. Also, the “Delta mV” value in the test listed under Oryctolagus cuniculus [1] amounted to 24.
In the test listed under Sus scrofa, `CC1(C)Oc2ccc(C#N)cc2[C@]2(n3ccccc3=O)O[C@]12C` registered a 50% inhibitory concentration (IC50) greater than 100 µM. Also, the “Delta mV” value in the test filed under Oryctolagus cuniculus [2] is recorded as 10.
The like results for `C[C@]1(O)[C@H](Oc2ccc(=O)[nH]n2)c2cc(C#N)ccc2OC12CCCCC2` were, in that order, 80 µM and 26.
Take `CC1(C)Oc2ccc(C#N)cc2[C@@H](Oc2ccccn2)[C@]1(C)O`: in the test listed under Sus scrofa, half-maximal inhibition (IC50) was put at 6 µM. For the same molecule, the “Delta mV” value in the test listed under Oryctolagus cuniculus [2] was 25.
The like results for `CC1=C(N2CCCC2=O)c2cc(C#N)ccc2OC1(C)C` were, in that order, greater than 100 µM and 29.
Molecule `CC1(C)Oc2ccc(C#N)cc2[C@@H](N2CCCC2=O)[C@]1(C)O` had an IC50 in the test filed under Sus scrofa of 4 µM. In the test filed under Oryctolagus cuniculus [8], the “Delta mV” value is 23.
`CC1(C)Oc2ccc(C#N)cc2[C@@H](Oc2ccnc(O)c2)[C@]1(C)O` showed an IC50 in the test filed under Sus scrofa of 0.004 µM. Besides, in the test listed under Oryctolagus cuniculus [1], the “Delta mV” value amounted to 35.
Consider `C[C@]1(O)[C@H](n2ccccc2=O)c2cc(C#N)ccc2OC12CCCCC2`, for which half-maximal inhibition in the test filed under Sus scrofa (IC50) required 20 µM. In the test listed under Oryctolagus cuniculus [2], the “Delta mV” value is 3.
The like results for `CC1(C)Oc2ccc(C#N)cc2[C@@H](Oc2ccc(=O)[nH]n2)[C@@]1(O)COCc1ccccc1` were, in that order, greater than 100 µM and 16.
Turning to `Cn1nc(N[C@@H]2c3cc(C#N)ccc3OC(C)(C)[C@@]2(C)O)ccc1=O`, in the test filed under Sus scrofa, inhibition was half-maximal at 0.02 µM (IC50). Also, in the test filed under Oryctolagus cuniculus [1], the “Delta mV” value turned out to be 34.
Turning to `CC1(C)Oc2ccc(C#N)cc2[C@H](Oc2ccc(=O)[nH]n2)[C@@]1(C)O`, the “Delta mV” value in the test listed under Oryctolagus cuniculus [2] was 20.
